In ChEMBL document CHEMBL1135546, “Dicaffeoyltartaric acid analogues inhibit human immunodeficiency virus type 1 (HIV-1) integrase and HIV-1 replication at nontoxic concentrations” (J Med Chem, 2002):

What was measured:
MT2 = assay: Inhibition of MT-2 cell growth by 5% or less over a 72 hr time period.; type: functional, Homo sapiens
In short: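 Compounds dissolved in water, 95% ethanol or ethanol/DMSO, diluted in growth medium, filter-sterilized, 2-fold serial dilutions in triplicate. MT-2 cells (2 × 10^5) exposed 72 h at 37 °C; viability by neutral red dye uptake. CT5 = 5% growth inhibition (within 1 SD of untreated controls), taken from linear part of dose-response curve; reported as greater than top concentration when not reachable.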

[1] = system: Human immunodeficiency virus 1; assay: Inhibition of 50% of the integrase-mediated catalysis of the V1/V2 substrate with 95% confidence interval; type: functional
[2] = Therapeutic index (ratio of CT5 to ED50).; conditions: for selectivity ratio: read-out: TI
[3] = system: Human immunodeficiency virus 1; assay: Inhibition of 50% of the integrase-mediated catalysis of the Y-oligo substrate with 95% confidence interval; type: functional
[4] = system: Human immunodeficiency virus 1; assay: Inhibition of HIV replication by 50%.; type: functional; conditions: read-out: ED50 (the source's name)
[5] = system: Human immunodeficiency virus 1; assay: Inhibition of 50% of the integrase-mediated catalysis of the V1/V2 substrate; type: functional
[6] = system: Human immunodeficiency virus 1; assay: Inhibition of 50% of the integrase-mediated catalysis of the Y-oligo substrate; type: functional

Row | SMILES | IC50 [1] | IC50 [3] | EC50 [4] | IC50 [5] | IC50 [6] | EC50 ([4]; Human immunodeficiency virus 1) | IC50 ([1]; Human immunodeficiency virus 1) | IC50 ([3]; Human immunodeficiency virus 1) | CT5 (MT2) | TI [2] | selectivity ratio [2]
1 | O=C(/C=C\c1ccc(O)c(O)c1)NC(COC(=O)/C=C/c1ccc(O)c(O)c1)C(=O)O (stereo not drawn) |  |  | 2.5 µM |  |  |  | 0.33 µM | 0.12 µM | 39 µM |  | 16
2 | CC(CCC(=O)O)C1CC[C@H]2[C@@H]3CCC4C[C@H](OC(=O)/C=C/c5ccc(O)c(O)c5)CC[C@]4(C)[C@H]3C[C@H](OC(=O)/C=C/c3ccc(O)c(O)c3)[C@]12C (stereo partly drawn) |  |  |  |  |  | > 17 µM |  | 1.97 µM | 6.4 µM |  | < 1
3 | CC(CCC(=O)O)C1CC[C@H]2[C@@H]3[C@H](OC(=O)/C=C/c4ccc(O)c(O)c4)CC4C[C@H](OC(=O)/C=C/c5ccc(O)c(O)c5)CC[C@]4(C)[C@H]3C[C@H](OC(=O)/C=C/c3ccc(O)c(O)c3)[C@]12C (stereo partly drawn) |  |  |  |  |  | > 140 µM | 0.97 µM | 0.75 µM | 11.4 µM |  | < 1
4 | CCN(CC)C(=O)C(Cc1ccc(O)c(O)c1)C(Cc1ccc(O)c(O)c1)C(=O)O (stereo not drawn) |  |  |  |  |  | 186 µM | > 10 µM | 5.27 µM | 93 µM |  | 0.5
5 | O=C(/C=C\c1ccc(O)c(O)c1)NC(CNC(=O)/C=C/c1ccc(O)c(O)c1)C(=O)O (stereo not drawn) |  |  |  |  |  | 35 µM | 0.83 µM | 0.57 µM | 35 µM |  | 1
6 | O=C(O)C(=C\c1ccc(O)c(O)c1)/C(=C/c1ccc(O)c(O)c1)C(=O)O |  |  |  |  |  | 4.4 µM | 0.83 µM | 2.19 µM | 55 µM |  | 12
7 | CCCCCCCCCCNC(=O)C(Cc1ccc(O)c(O)c1)C(Cc1ccc(O)c(O)c1)C(=O)O (stereo not drawn) |  |  |  |  |  | > 37 µM | > 10 µM | > 10 µM | 34 µM |  | < 1
8 | O=C(/C=C/c1ccc(O)c(O)c1)Nc1cc(NC(=O)/C=C/c2ccc(O)c(O)c2)cc(C(=O)O)c1 |  |  |  |  |  | 4.6 µM |  | 0.73 µM | 47 µM |  | 10

Continued, in another order:

Row | IC50 [1] | IC50 [3] | EC50 [4] | IC50 [5] | IC50 [6] | EC50 ([4]; Human immunodeficiency virus 1) | IC50 ([1]; Human immunodeficiency virus 1) | IC50 ([3]; Human immunodeficiency virus 1) | SMILES | CT5 (MT2) | TI [2] | selectivity ratio [2]
9 | 0.23 µM | 4.32 µM | 12.6 µM |  |  |  |  |  | O=C(O)C(Cc1ccc(O)c(O)c1)C(Cc1ccc(O)c(O)c1)C(=O)O (stereo in doubt; 23b) | 76 µM | 6 | 
10 |  |  |  | > 10 µM | > 10 µM | > 190 µM |  |  | O=C(OC(C(=O)O)C(OC(=O)c1cccs1)C(=O)O)c1cccs1 (stereo not drawn) | >190 µM |  | < 1
11 |  |  |  | > 10 µM | > 10 µM | > 95 µM |  |  | O=C(OC(C(=O)O)C(OC(=O)c1ccsc1)C(=O)O)c1ccsc1 (stereo not drawn) | 100 µM |  | < 1
12 |  |  |  |  |  | 2 µM | 0.37 µM | 0.19 µM | O=C(/C=C/c1ccc(O)c(O)c1)NCC(OC(=O)/C=C\c1ccc(O)c(O)c1)C(=O)O (stereo not drawn) | 175 µM |  | 88
13 |  |  | 1.9 µM |  |  |  | 0.44 µM | 2.78 µM | O=C(O)C(Cc1ccc(O)c(O)c1)C(Cc1ccc(O)c(O)c1)C(=O)O (stereo in doubt; 24b) | 71 µM | 37 | 
14 |  |  |  |  |  | 49 µM | > 10 µM | 2.84 µM | NC(=O)C(Cc1ccc(O)c(O)c1)C(Cc1ccc(O)c(O)c1)C(=O)O (stereo not drawn) | 123 µM |  | 2.5
15 |  |  |  |  |  | 4 µM | > 10 µM | 15.7 µM | CC(=O)Oc1ccc(/C=C/C(=O)OC(C(=O)O)C(OC(=O)/C=C/c2ccc(OC(C)=O)c(OC(C)=O)c2)C(=O)O)cc1OC(C)=O (stereo not drawn) | 18.6 µM |  | 4.5
16 |  |  |  | > 25 µM | > 25 µM | > 1000 µM |  |  | O=C(O)C(O)C(O)C(=O)O (stereo not drawn) | >1000 µM |  | < 1
